# Compound activity from PubChem BioAssay.
# NPY Y1 blocker – blocks the human neuropeptide Y Y1 receptor; P25929; HEK293-CNG Y1 cells, membrane potential fluorescence; NPY at EC95, then isoproterenol; inhibition, % at 3.6 µM; 200,000 tested, 1% active; AID 1040;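 active = inhibition above the campaign mean inhibition of all tested compounds plus 3 SD, cut at about 20% in these data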;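 note: 0% = DMSO wells given NPY plus isoproterenol and 100% = isoproterenol alone without NPY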
#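 Material: Y1- and CNG-channel-expressing HEK293 cells / Probe or stimulus: NPY 25 nM then isoproterenol 1 µM plus Ro 20-1724 25 µM / Doses: 3.6 µM single dose, DMSO 0.4% / Schedule: compound incubation 1 h at room temperature, readout 45 min post-stimulation / Signal: membrane potential fluorescence / Benchmarks: isoproterenol-only wells as full block versus NPY-plus-isoproterenol wells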
# NPY-Y2 PAM-ag – human NPY-Y2 potentiation or agonism, primary screen; activation, % at 3.6 µM; cells expressing NPY-Y2, potentiator/agonist read-out; P49146; 220,000 tested, 0.45% active; AID 1359; in the data active = activation above about 27%;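 note: cells stimulated with NPY near EC25 plus isoproterenol at EC100; 0% = vehicle plus submaximal agonist and 100% = vehicle plus saturating agonist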
# S1P4 antagonist – antagonists of human S1P4 receptor | O95977 | inhibition, % at 4.98 µM | S1P4-expressing cells, antagonist mode, reporter read-out | AID 1510 | 220,000 tested, 0.26% active; in the data active = inhibition above about 29%;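 note: 0% = wells stimulated with agonist and 100% = vehicle wells without agonist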
# NPY-Y1 PAM-ag – potentiators or agonists of human neuropeptide Y receptor Y1; NPY-Y1 expressing cells, potentiator/agonist activation; AID 1304; activation, % at 3.6 µM; 220,000 tested, 0.37% active; in the data active = activation above about 33%, passing the limit was not always enough;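 note: cells stimulated with NPY at EC10 then isoproterenol at EC100; 0% = low agonist plus stimulus and 100% = saturating agonist plus stimulus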
# S1P4 ag – human S1P4 receptor agonism; O95977; S1P4-expressing cell line, agonist reporter assay; activation, % at 4.98 µM; 220,000 tested, 0.35% active; AID 1509; in the data active = activation above about 11%;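 note: 0% = DMSO vehicle and 100% = reference agonist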
# NPY Y2 blocker – NPY-Y2 (human) receptor antagonism. 140,000 tested, 0.99% active. P49146. inhibition, % at 2.7 µM. NPY-Y2 expressing cells, antagonist mode. AID 793; in the data active = inhibition above about 17%;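 note: 0% = vehicle with agonist challenge and 100% = reference antagonist with challenge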
# S1P4 antag conf – human S1P4 antagonism, confirmation; S1P4-expressing cell line, antagonist mode, reporter read-out; inhibition, % at 4.98 µM; shares compounds with S1P4 antagonist; 520 tested, 71% active; in the data active = inhibition above about 30%
# S1P1 antagonist – blocks human S1P1, counter-screen for S1P4 antagonists | cell-based S1P1 antagonist counterscreen, inhibition | AID 1564 | 520 tested, 37% active | inhibition, % at 4.98 µM | shares compounds with S1P4 antagonist; in the data active = inhibition above about 40%;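 note: receptor stimulated with S1P near its EC80; 0% = agonist stimulated wells and 100% = vehicle only wells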
# Target sequence (P21453 whole entry, looked up): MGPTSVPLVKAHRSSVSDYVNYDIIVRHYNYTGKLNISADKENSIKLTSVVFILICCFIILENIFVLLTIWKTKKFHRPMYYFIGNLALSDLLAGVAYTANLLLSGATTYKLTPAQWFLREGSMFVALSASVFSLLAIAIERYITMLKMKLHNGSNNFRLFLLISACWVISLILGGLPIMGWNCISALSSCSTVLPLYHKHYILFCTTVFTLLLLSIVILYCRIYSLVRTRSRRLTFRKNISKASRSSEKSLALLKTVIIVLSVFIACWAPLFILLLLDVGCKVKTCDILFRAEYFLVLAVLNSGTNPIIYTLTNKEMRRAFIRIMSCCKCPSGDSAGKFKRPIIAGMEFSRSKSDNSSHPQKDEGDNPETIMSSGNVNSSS
# Numbers without * were called inactive; / = not tested or not shown. A selection: hits, their analogues and other compounds. The true share with any hit is near 2.4%.
SMILES,NPY Y1 blocker,NPY-Y2 PAM-ag,S1P4 antagonist,NPY-Y1 PAM-ag,S1P4 ag,NPY Y2 blocker,S1P4 antag conf,S1P1 antagonist
Cc1ccc(SCCC(=O)N2CCOCC2)cc1,6,-4,29*,-33,0,3,7,6
CCn1c(-c2c(Cl)c(C)nn2C)n[nH]c1=S,1,7,-12,-15,-2,-1,/,/
C=CCOC(=O)C1=C(C)N=C2SCCC(=O)N2C1c1ccc(OC(=O)c2ccco2)cc1 (configuration not stated),-3,-3,38*,-10,0,7,59*,52*
COc1cccc(-n2nnnc2S(C)(=O)=O)c1,-7,-10,42*,2,0,2,110*,17
N=C1SCC(=O)N1c1ncc(Cc2ccccc2Cl)s1,7,-27,48*,-12,1,/,94*,98*
CC(C)N(C(=O)C[n+]1ccsc1N)c1ccccc1,5,-4,16,-14,-1,/,/,/
COc1ccc(NC(=O)/C(Cl)=C(/Cl)S(=O)(=O)Cc2ccccc2)cn1,1,-9,66*,7,4,-1,119*,62*
Cc1cccc(NS(=O)(=O)c2cc(C(=O)OC(C)C(=O)NCc3ccc4c(c3)OCO4)ccc2C)c1 (configuration not stated),-2,-5,-7,-3,1,4,/,/
CCOc1ccc(CN2CCN(C3CCSCC3)CC2CCO)cc1 (configuration not stated),2,2,-9,11,0,/,/,/
CCN(CC)C(=O)CN(C#N)c1nc(Cl)nc(N(C)C)n1,0,4,42*,1,-2,/,50*,39
CCCCCCOC(=O)C(C#N)c1nc2ccccc2nc1N1CCN(CC)CC1 (configuration not stated),5,19,10,4,-4,7,/,/
COc1ccc([N+](=O)[O-])c(S(=O)(=O)c2ccccc2)n1,/,18,88*,-5,-2,/,119*,79*
COc1ccc(/C=C/C(=O)c2cc(F)ccc2OC(=O)c2ccccc2OC)cc1OC,17,-9,47*,-15,1,/,82*,99*
CCCCS(=O)(=O)/C=C\C=C/S(=O)(=O)CCCC,2,-1,99*,-14,-4,-3,117*,62*
O=c1c(Cl)c(Cl)cnn1Cc1ccccc1Cl,-9,12,46*,27,1,2,115*,58*
CC(C)(C)c1ccc(OCc2ccc(C(=O)N/N=C/c3ccc(O)c(O)c3)cc2)cc1,5,9,33*,8,0,/,63*,27
CCN(CC)S(=O)(=O)c1cccc2cccnc12,1,3,1,10,3,-2,/,/
Cn1c(=O)cc(Nc2ccccc2)c2c(=O)n(-c3ccccc3)c(=O)n(-c3ccccc3)c21,/,6,12,-17,-1,/,/,/
OC(COc1cccc2ccccc12)CN1CCN(c2ccc(Cl)cc2)CC1 (configuration not stated),/,-31,4,-23,0,/,/,/
CN(/N=C/c1cccnc1)c1cnc2ccccc2n1,1,-8,11,12,1,/,/,/
CCCc1nc2c(=O)n(C)c(=O)nc-2n(C)n1,-1,-30,54*,-18,2,/,89*,56*
Cc1cc(Cl)n2c(nc3cc(F)c(F)cc32)c1C#N,22*,-2,31*,-26,3,/,112*,81*
CCC(CC)NC(=O)CO/N=C/c1ccccc1OC(F)F,2,14,39*,30,1,1,0,-6
O=C1c2cccc3c([N+](=O)[O-])ccc(c23)C(=O)N1c1ccccn1,18,-17,105*,-31,-3,11,113*,151*
COc1ccc(-c2cc(-c3ccccc3)c(C#N)c(S(C)=O)n2)cc1 (configuration not stated),-18,76*,54*,72*,-4,-1,85*,19
COc1ccc(-c2cc(C#N)nc(Cl)n2)cc1,/,-18,57*,-14,-2,/,97*,28
